{"source": "the RNAGym collection of RNA variant scans (doi:10.1038/s41586-018-0170-7)", "parents": {"B1": {"name": "tRNA (parent)", "chain": "GUUCCGUUGGCGUAAUGGUAACGCGUCUCCCUCCUAAGGAGAAGACUGCGGGUUCGAGUCCCGUACGGAACG"}}}
{"variants_of": "B1", "assay": "yeast fitness, log relative to wild type (ln ratio); higher = fitter; tRNA-Arg(CCU), competitive growth, 37 C, 1 M NaCl", "how_it_was_run": "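In BY4742 missing the chromosomal gene, a combinatorial tRNA-Arg(CCU) variant library was maintained on a HIS3 centromeric plasmid. Selection ran ~6.5 generations (~26.5 h) in SC-HIS 1M NaCl at 37 °C, following 4 generations in SC-HIS at 30 °C, with three outputs per input and variant counts by 125 bp paired-end Illumina sequencing. Fitness is the natural log of a genotype's generations relative to the wild type's, with generations taken as inverse-variance-weighted, OD-scaled log2 output/input frequency.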"}
{"variant": "G6U C27U C46U C66A A69G A70U C71U", "yeast fitness (ln)": -0.328}
{"variant": "G1A U2C A43C C66U A70G", "yeast fitness (ln)": -0.161}
{"variant": "C27U C46U C66U A69G A70G C71U", "yeast fitness (ln)": -0.166}
{"variant": "U2C G6U C27U A43C", "yeast fitness (ln)": -0.0819}
{"variant": "U2C C27U A43C C46U A70G", "yeast fitness (ln)": -0.0098}
{"variant": "G1A U2G G6U C27U C66A A70U", "yeast fitness (ln)": -0.27}
{"variant": "A43C C71U", "yeast fitness (ln)": -0.038}
{"variant": "U2C G6U C46U A70U", "yeast fitness (ln)": -0.0445}
{"variant": "U2G G6A C27U C46U C66A", "yeast fitness (ln)": -0.0567}
{"variant": "G1A U2G G6A C27U C46U C66U A69G A70G", "yeast fitness (ln)": -0.272}
{"variant": "G1A U2G G6A C27U C46U C66U A69G A70U", "yeast fitness (ln)": -0.219}
{"variant": "U2G G6A", "yeast fitness (ln)": -0.00406}
{"variant": "G1A G6U A43C C46U A70U", "yeast fitness (ln)": -0.219}
{"variant": "U2G G6U C27U A69G A70G C71U", "yeast fitness (ln)": -0.363}
{"variant": "G1A A70U C71U", "yeast fitness (ln)": -0.0607}
{"variant": "G6U A43C A70U C71U", "yeast fitness (ln)": -0.287}
{"variant": "U2C C27U C46U A69G A70G", "yeast fitness (ln)": -0.0283}
{"variant": "G1A U2C G6U C46U C66U A69G A70U C71U", "yeast fitness (ln)": -0.317}
{"variant": "G1A U2G G6A C27U A43C C66U A69G A70U", "yeast fitness (ln)": -0.387}
{"variant": "G6U C27U A43C C46U C66A C71U", "yeast fitness (ln)": -0.299}
{"variant": "G1A U2G C27U C66A A70U", "yeast fitness (ln)": -0.165}
{"variant": "G1A U2G G6U C27U A43C C71U", "yeast fitness (ln)": -0.329}
{"variant": "U2C G6U C46U C66A C71U", "yeast fitness (ln)": -0.211}
{"variant": "U2C G6U C46U C66A A70G", "yeast fitness (ln)": -0.013}
{"variant": "U2G G6A C46U C66A A69G A70G C71U", "yeast fitness (ln)": -0.193}
{"variant": "G6A A69G C71U", "yeast fitness (ln)": -0.134}
{"variant": "G6A C27U C66U A69G A70G C71U", "yeast fitness (ln)": -0.256}
{"variant": "U2G G6U C27U A43C C46U A70U", "yeast fitness (ln)": -0.156}
{"variant": "G1A U2C G6A A43C C46U A70U C71U", "yeast fitness (ln)": -0.0375}
{"variant": "G1A G6A C46U C66U", "yeast fitness (ln)": -0.072}
{"variant": "U2G G6U A43C C66U A70U", "yeast fitness (ln)": -0.279}
{"variant": "A69G A70G", "yeast fitness (ln)": -0.0138}
{"variant": "U2G G6A A43C C66A A70G", "yeast fitness (ln)": -0.187}
{"variant": "U2C G6U A43C C46U C66A A70U C71U", "yeast fitness (ln)": -0.153}
{"variant": "U2C C27U C46U A70U C71U", "yeast fitness (ln)": -0.09}
{"variant": "G1A U2G G6A C27U C46U C66A C71U", "yeast fitness (ln)": -0.179}
{"variant": "U2G G6U C27U A69G A70U", "yeast fitness (ln)": -0.227}
{"variant": "U2C G6A C27U C46U A70U C71U", "yeast fitness (ln)": -0.123}
{"variant": "U2C C27U C66U A69G A70U", "yeast fitness (ln)": -0.188}
{"variant": "G1A A43C C46U A69G A70U", "yeast fitness (ln)": -0.0688}
{"variant": "C46U C66U A69G C71U", "yeast fitness (ln)": -0.396}
{"variant": "G1A U2C G6U A43C C66A A70G", "yeast fitness (ln)": -0.0507}
{"variant": "G1A G6A C46U C66A A70G C71U", "yeast fitness (ln)": -0.128}
{"variant": "G6A A43C C66U A69G A70U", "yeast fitness (ln)": -0.3}
{"variant": "U2G G6U A43C C66A A70U", "yeast fitness (ln)": -0.0132}
{"variant": "U2G G6A C27U A69G A70U", "yeast fitness (ln)": -0.151}
{"variant": "G6U C66A A70U", "yeast fitness (ln)": -0.0008}
{"variant": "G1A G6U A43C C46U C66A A70G", "yeast fitness (ln)": -0.17}
{"variant": "G1A C27U C46U A69G A70U", "yeast fitness (ln)": -0.118}
{"variant": "G6A C27U A43C C46U C66U A69G A70U", "yeast fitness (ln)": -0.306}
{"variant": "C27U C46U C66A A70G C71U", "yeast fitness (ln)": -0.129}
{"variant": "C27U A43C C66A C71U", "yeast fitness (ln)": -0.275}
{"variant": "U2G G6U C27U A43C C66U", "yeast fitness (ln)": -0.298}
{"variant": "U2G C27U A43C C46U C66U A69G A70G", "yeast fitness (ln)": -0.275}
{"variant": "U2G G6U C27U C66A", "yeast fitness (ln)": -0.0883}
{"variant": "U2G G6U C27U C66U", "yeast fitness (ln)": -0.233}
{"variant": "U2G G6U A43C A70U", "yeast fitness (ln)": -0.151}
{"variant": "U2C C27U A43C A70U C71U", "yeast fitness (ln)": -0.172}
{"variant": "G6U A43C A69G A70U C71U", "yeast fitness (ln)": -0.447}
{"variant": "G1A U2G A69G A70G", "yeast fitness (ln)": -0.118}
{"variant": "U2C A43C A70U", "yeast fitness (ln)": -0.0907}
{"variant": "U2C G6A C46U C66A A70G C71U", "yeast fitness (ln)": -0.142}
{"variant": "U2C G6U A69G A70G", "yeast fitness (ln)": -0.133}
{"variant": "U2G C27U A43C A69G A70U C71U", "yeast fitness (ln)": -0.364}
{"variant": "G1A U2G G6A A43C C46U C66A A70U C71U", "yeast fitness (ln)": -0.282}
{"variant": "U2C A43C C46U C66U A70G C71U", "yeast fitness (ln)": -0.152}
{"variant": "G1A U2C G6A C66U A70G C71U", "yeast fitness (ln)": -0.0113}
{"variant": "U2G G6U A69G A70G", "yeast fitness (ln)": -0.171}
{"variant": "G1A C27U A43C C66U A70G", "yeast fitness (ln)": -0.333}
{"variant": "G6A C27U C46U C66A A70G C71U", "yeast fitness (ln)": -0.252}
{"variant": "U2G G6U C27U C46U C66U A70U", "yeast fitness (ln)": -0.106}
{"variant": "G1A G6U A43C C46U", "yeast fitness (ln)": -0.155}
{"variant": "G1A G6A A43C", "yeast fitness (ln)": -0.204}
{"variant": "U2G A43C C66A", "yeast fitness (ln)": -0.0672}
{"variant": "G1A U2C G6A C27U C46U A70U C71U", "yeast fitness (ln)": -0.0799}
{"variant": "G1A U2C G6A A70G C71U", "yeast fitness (ln)": -0.0357}
{"variant": "G1A U2G A69G A70U C71U", "yeast fitness (ln)": -0.0282}
{"variant": "U2C G6U C27U C46U A69G A70G C71U", "yeast fitness (ln)": -0.244}
{"variant": "G1A C27U C46U C66A C71U", "yeast fitness (ln)": -0.148}
{"variant": "U2G C27U", "yeast fitness (ln)": -0.0566}
{"variant": "G1A G6U C27U C46U A69G A70G", "yeast fitness (ln)": -0.307}
{"variant": "U2G C27U C66U A70G", "yeast fitness (ln)": -0.147}
{"variant": "G1A U2G G6U A43C C46U A69G C71U", "yeast fitness (ln)": -0.393}
{"variant": "U2G G6U C27U C46U C66A A69G A70U C71U", "yeast fitness (ln)": -0.314}
